Source: PubChem
BB579 growth dn: growth inhibitors of yeast BB579 in restrictive medium, primary screen, yeast lifespan-shortening project, S. cerevisiae; actives 0.51% (n = 140,000); inhibition, % at 10 µM; OD615, 48 h;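 active means inhibition above a set limit, 3 SD over the mean compound inhibition, cut at about 44% in these data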
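System: DeaD yeast strain BB579; buffer or medium: CSMM-D dextrose restrictive medium; technique: OD at 615 nm; schedule: 4 h cell preincubation, 48 h compound exposure, 30 °C humidified; doses: single 10 µM dose; controls: amphotericin B 10 µg/mL, positive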
S1P3 antag: S1P3 receptor antagonists, primary screen, cell-based; actives 0.27% (n = 170,000); CHO S1P3 NFAT-BLA reporter, FRET fluorescence, antagonist mode; inhibition, % at 4.98 µM;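 active means inhibition above the plate cutoff, the mean inhibition of test wells on that plate plus 3 SD, cut at about 28% in these data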;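 further: cells challenged with S1P at its EC80 of 0.8 µM; blue over green emission ratio from cleaved BLA substrate after 4 h stimulation; 0% = S1P-stimulated wells and 100% = unstimulated DMSO-only wells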
Target sequence (Q99500 whole entry, looked up): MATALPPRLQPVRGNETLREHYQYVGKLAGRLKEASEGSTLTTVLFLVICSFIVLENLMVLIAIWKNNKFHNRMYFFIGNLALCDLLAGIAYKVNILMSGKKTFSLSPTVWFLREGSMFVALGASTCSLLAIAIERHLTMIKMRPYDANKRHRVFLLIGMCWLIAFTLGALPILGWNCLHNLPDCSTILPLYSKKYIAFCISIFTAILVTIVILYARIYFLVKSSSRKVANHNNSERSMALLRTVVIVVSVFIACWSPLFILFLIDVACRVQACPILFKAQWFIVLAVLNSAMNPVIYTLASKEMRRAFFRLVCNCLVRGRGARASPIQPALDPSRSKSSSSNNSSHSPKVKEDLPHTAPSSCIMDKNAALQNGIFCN
Yeast lifespan up: compounds extending yeast replicative lifespan, primary screen, S. cerevisiae, OD615 | S. cerevisiae growth with nicotinamide; deaD strain in restrictive glucose medium | inhibition of the nicotinamide effect, % at 10 µM | actives 0.68% (n = 130,000);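 active means inhibition above a set limit, placed 3 SD over the median of all compounds, cut at about 26% in these data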;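 further: 0% = nicotinamide-treated wells and 100% = cells grown without nicotinamide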
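assay system = DeaD-strain S. cerevisiae | buffer or medium = restrictive glucose medium | reagent = 1.5 mM nicotinamide | compound = 10 µM single point, 0.25% DMSO | incubation = 48 h compound exposure at 30 °C, humidified | signal = OD615 measurement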
Active calls of the source: *; nt = no result given. A selection: hits, their analogues and other compounds. The true share with any hit is near 0.98%.

SMILES	BB579 growth dn	S1P3 antag	Yeast lifespan up
Cc1cc(-c2ccco2)c(C#N)c2nc3ccccc3n12	89*	nt	-32
Cc1cc(NS(=O)(=O)c2ccc(NC(=O)CCN3C(=O)c4ccccc4C3=O)cc2)no1	-28	-25	-12
O=C1CC(c2ccccc2)CC(O)=C1C=NCCN1CCNCC1 (stereo unspecified)	-18	-21	35*
Cc1c(C(=O)OCC(=O)NCCN2C(=O)CSC2=O)oc2c1ccc1ccccc12	-18	1	2
COc1ccc2c(=O)c(-c3cnn(-c4ccccc4)c3)c(C)oc2c1	-28	nt	-2
NS(=O)(=O)c1cccc(NC(=O)C2CC(=O)N(Cc3ccco3)C2)c1 (stereo unspecified)	nt	-5	nt
COc1ccc(C(O)C(CN2CCOCC2)c2ccccc2)cc1F (stereo unspecified)	-51	0	-1
CC(C)=CC(=O)OCC(=O)Nc1ccc(SC(F)F)cc1	nt	-14	nt
O=c1cccc2n1Cc1cc3ccccc3nc1-2	46*	-8	-5
O=c1[nH]nc(-c2ccccc2)c2ccccc12	nt	10	nt
Cc1cc(C)cc(N(CCC(=O)O)S(=O)(=O)c2ccc3ccccc3c2)c1	-30	-9	33*
Cc1c(O)c(S(=O)c2ccccc2)c(=O)n(-c2ccccc2)c1-c1ccccc1 (stereo unspecified)	-42	-9	61*
CCOC(=O)c1nnc(-c2ccc(C)cc2)nc1N1CCSCC1	nt	13	nt
CCSc1nc(N)nc(-c2cccs2)c1C#N	84*	nt	-18
CCOC(=O)N1CCN(S(=O)(=O)c2ccc(OC)c(OC)c2)CC1	-6	nt	nt
CCS(=O)(=O)N1CCC(c2nc(-c3ccc(C(F)(F)F)cc3)no2)CC1	-18	-2	-7
COc1ccccc1NC(=O)Cc1noc(CSc2cccc[n+]2[O-])n1	95*	nt	-15
CC(=O)Nc1nonc1NC(C)=O	5	-66	-2
Cc1c(/C=C/C(=O)c2ccccc2O)cnn1C	-19	-7	-6
COc1ccccc1OCCCCCc1c(C)n[nH]c1C	-31	17	-10
CCCCCCN1CC(C(=O)OCC)C(=O)C1=O (stereo unspecified)	-4	6	50*
CC1=CC(=O)C=C(C)C1=NOS(=O)(=O)c1ccccc1	100*	nt	-28
O=S(=O)(/C=C/c1ccccc1)NC1CCCCCCC1	-46	-10	27*
O=C(c1cc(S(=O)(=O)N2CCOCC2)ccc1Cl)N1CCN(c2ccccn2)CC1	nt	-4	nt
Cc1ccc(S(=O)(=O)Nc2cc(S(=O)(=O)N3CCCCC3)ccc2N2CCOCC2)cc1	nt	-6	nt
SMILES	BB579 growth dn	S1P3 antag	Yeast lifespan up
COc1ccc(NC(=O)/C(C#N)=C\c2cc(C)n(-c3ccc4c(c3)OCO4)c2C)cc1	-73	-1	2
NC(=O)c1ccc(C(F)(F)F)n(Cc2ccc(Cl)cc2)c1=O	-33	nt	-5
CCc1cc2cc(C)cc(C)c2[nH]c1=S	nt	6	nt
CCOC(=O)C1CCN(C(=O)c2ccco2)CC1	-19	69*	-10
COc1cc2c(cc1N/C=C(\C#N)c1nc(-c3ccccc3)cs1)oc1ccccc12	nt	-1	nt
Cc1ccc(N2CC(O)(c3cccs3)[N+]3=C2CCCC3)cc1 (stereo unspecified)	nt	-7	nt
COc1ccc(/C(N)=N/OC(=O)Oc2ccccc2)cc1OC	2	-7	1
CC1(C)CC(=O)C(C(C2=C(O)CC(C)(C)CC2=O)c2ccc([N+](=O)[O-])cc2)C(=O)C1 (stereo unspecified)	-31	1	38*
Cc1ccc(C2CC(=O)C(C=NCCN3CCN(C(=S)Nc4ccccc4)CC3)=C(O)C2)cc1 (stereo unspecified)	nt	-2	nt
CC(C)(Oc1ccc(Cl)cc1)C(=O)NC1=NN(c2ccccc2)C(=O)C1	96*	1	-11
CC(C)(C)c1ccc(C(=O)Nc2ncn[nH]2)cc1	nt	-2	nt
Cc1cc(C(=O)Nc2cccc(C(=O)O)c2)oc1C	-11	2	-4
Nc1nonc1-c1nc2ccccc2n1Cc1ccc(F)cc1Cl	-54	78*	-19
CCn1c(=O)c(C(=O)NNS(=O)(=O)c2ccc(Cl)cc2)c(O)c2ccccc21	-30	-9	28*
Cc1ccc(C)c(S(=O)(=O)NC(CC(C)C)C(=O)O)c1 (stereo unspecified)	-34	nt	-6
CCC(=O)Nc1ccccc1Sc1ncnc2scc(-c3ccccc3)c12	-33	-1	62*
O=C1CC(NC(=O)C(F)(F)F)=NN1c1ccccc1	nt	-11	nt
CC(Oc1ccc(Cl)cc1Cl)C(=O)NCCCN1CCOCC1 (stereo unspecified)	-12	99*	-13
O=CN/N=C/c1c(O)ccc2ccccc12	nt	-2	nt
COC(=O)C1=C(C)N(CCc2cc(OC)c(OC)c(OC)c2)C(=O)N[C@H]1c1cccs1	-33	-16	-1
CCCCCCCCCCn1ccc(=N)cc1	nt	18	nt
O=C1C(Cl)=C(Nc2ccccc2)C(=O)c2ccccc21	-16	-26	2
CCC1C(=O)N=C(SCC(=O)NC2CCCCC2)NC1=O (stereo unspecified)	nt	-20	nt
CCCCN1C(=O)/C(=C/C=C2\Oc3ccccc3N2CC)SC1=S	nt	-4	nt
CCCc1cc(=O)n2[nH]c(-c3ccccc3)cc2n1	-24	14	-9
SMILES	BB579 growth dn	S1P3 antag	Yeast lifespan up
O=C(Oc1csc(=S)n1C(=O)c1ccccc1)c1ccccc1	49*	nt	1
Nc1nc2ccccc2nc1N	-8	-6	-1
CCc1ccc(/C(C)=N\Nc2ccc([N+](=O)[O-])cc2)cc1	-36	nt	-4
O=C(O)c1c(Cl)nc2ccccn12	nt	5	nt
CC(C)C(=O)NC(c1ccco1)c1ccc2cccnc2c1O (stereo unspecified)	-29	-32	-21
O=C1CC(c2ccc(F)cc2)CC(O)=C1C=NCCN1CCNCC1 (stereo unspecified)	-31	nt	nt
CCCCC1C(=O)CC[C@H]2[C@@H]1CC(=O)[C@@H]2C/C=C\CCCC(=O)O (stereo partly specified)	-40	-4	50*
COc1ccc(-n2nc(C)c3onc(C)c3c2=O)cc1	nt	-6	nt
O=[N+]([O-])c1cc(/C=N/O)ccc1Sc1ccccc1	79*	nt	-10
Cc1ccc(/C=N/NC(=O)NC2CCCCC2)o1	nt	-9	nt
NC(=O)COC(=O)CC(c1ccccc1)c1ccccc1	nt	-8	nt
Cc1ccc2oc(=O)n(CC(=O)N3CCOCC3)c2c1	nt	4	nt
CCCCNC(=O)c1cccc2c(=O)c(C)c(-c3ccccc3)oc12	-8	-10	0
O=C(Nc1cccc(C(F)(F)F)c1)NC1CCCCC1	-66	nt	-4
